# According to the RNAGym collection of RNA variant scans (doi:10.1038/nmeth.2970):
# B1: NELF-E aptamer (parent)
# chain: CCCAACGACUGCCGAGCGAGAUUACGCUUGAGCGCCCCACUGAGGAUGCCCACGGGCGAUUGGGGCACGG
# Variants of: B1
# Test: HiTS-RAP
# Conditions: with NELF-E (Drosophila)
# In short: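 Aptamer DNA templates bearing a T7 promoter and a ter site were sequenced on an Illumina GAIIx flowcell. T7 RNA polymerase then transcribed them in situ, and GST-Tus halted transcription over 30 minutes at 37°C. After a 30-minute room-temperature equilibration with NELF-E-mOrange at 0.064 to 1000 nM in HEPES binding buffer, clusters were imaged, using only the first binding curve. Intensities normalised to sequencing intensity were averaged per sequence and fitted with weighted Hill fits to give Kd, retaining only fits whose variance stayed under 1,000,000.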
row,Variant,Kd
1,U29A U41C,79.2 nM
2,U29A U41G,6.07 nM
3,A52C,5.64 nM
4,A52U,15.4 nM
5,A52G,4.24 nM
6,G26A A67G,4.9 nM
7,U29C A43U,43.4 nM
8,U29C C66U,5.81 nM
9,A31G A52U,21.5 nM
10,A31G G32U,4.81 nM
11,A31G G32A,5.29 nM
12,U41G G65U,6 nM
13,U41G G65A,6.9 nM
14,C25U,5.19 nM
15,C25G,5.2 nM
16,C25A,4.89 nM
17,A43U,67 nM
18,A43C,76 nM
19,A43G,24.6 nM
20,G26A U41G,4.19 nM
21,U47G G48U,6.17 nM
22,C40U U41G,7.61 nM
23,A31G G55A,9.56 nM
24,U29G G54U,6.72 nM

row,Variant,Kd
1,U29G G54A,13.1 nM
2,C37A U41G,15.9 nM
3,U29G G64A,7.34 nM
4,U29G G64C,5.11 nM
5,U29G G64U,6.21 nM
6,U29G A46U,77.8 nM
7,U29G A46G,22.4 nM
8,C38U U41G,7.77 nM
9,G26A,4.05 nM
10,G26C,13.8 nM
11,G26U,5.53 nM
12,U41G G62A,19.9 nM
13,G30C,6.15 nM
14,G30U,5.41 nM
15,G30A,4.41 nM
16,U41G C66U,4.15 nM
17,U29G G58U,8.12 nM
18,C36U,6.29 nM
19,C36G,6 nM
20,C36A,8.24 nM
21,U41G U61A,34.9 nM
22,U41G A43U,26.3 nM
23,U41G A43G,8.31 nM
24,A46G G54A,129 nM

row,Variant,Kd
1,A31G G54A,18.4 nM
2,U29G C38U,8.13 nM
3,A52U G63U,42.2 nM
4,A52U G63A,50.8 nM
5,A31U A39U,38.1 nM
6,C37G,5.85 nM
7,C37A,13.7 nM
8,C37U,11.1 nM
9,U41G G55A,7.84 nM
10,U41G G55C,6.95 nM
11,U41G G55U,7.2 nM
12,A43G A67U,23.5 nM
13,U41A A67U,59.4 nM
14,A31U U41G,7.78 nM
15,G48U,5.99 nM
16,G48C,85.4 nM
17,G48A,9.57 nM
18,A39G C57U,9.77 nM
19,A31G A67U,10.7 nM
20,C50U,12.2 nM
21,C50A,14.7 nM
22,C50G,6.31 nM
23,G34U C35G,4.52 nM
24,U41C G54A,103 nM

row,Variant,Kd
1,A31G A43G,11.3 nM
2,A46U U47G,5.55 nM
3,U29G C36G,8.06 nM
4,U29G C36U,9.64 nM
5,C27U U28G,5.03 nM
6,A24G U61C,76.4 nM
7,A24G U61G,9.98 nM
8,C25G U41G,6.42 nM
9,G48U C49G,5.14 nM
10,U29G C33U,6.03 nM
11,U29G C33G,6.45 nM
12,A46U A59G,60.5 nM
13,A43G A59G,69 nM
14,C33U,4.92 nM
15,C33G,5.4 nM
16,C33A,4.67 nM
17,U29C A67U,5.08 nM
18,C33U A39U,26.9 nM
19,U41G G56A,5.81 nM
20,U41G G56U,5.56 nM
21,U29A C53U,5.35 nM
22,A39G U61C,8.88 nM
23,A39U U61A,17.4 nM
24,G34A U41G,7.5 nM

row,Variant,Kd
1,A46G A67G,36.2 nM
2,U29G C37G,8.38 nM
3,U29G C37A,14.8 nM
4,U29G C37U,12.4 nM
5,U29G U41C,67.5 nM
6,U29G U41A,78.7 nM
7,U29G U41G,5.31 nM
8,U29C C36U,6 nM
9,C51U A52G,7.06 nM
10,A39U G54A,39.3 nM
11,G54A,11.8 nM
12,U29A A67U,5.96 nM
13,U29G A39U,26.4 nM
14,U29G A39C,24.7 nM
15,U29G A39G,7.69 nM
16,C40U,56.6 nM
17,C40A,71.3 nM
18,C40G,5.55 nM
19,A43G U60C,20.1 nM
20,U41G G63U,11.8 nM
21,U41G G63A,16.8 nM
22,G54A C66U,16.9 nM
23,C25U U41G,6.6 nM
24,C27A,4.28 nM

row,Variant,Kd
1,C27G,5.01 nM
2,C27U,4.14 nM
3,C25G G26U,5.3 nM
4,C25G G26C,6 nM
5,G45U A46G,5.32 nM
6,A31G C51U,7.88 nM
7,U41G A67G,6.35 nM
8,U41G A67U,7 nM
9,U41G G45A,53.9 nM
10,U41G G45U,5.07 nM
11,U41G C51U,7.25 nM
12,A52G C53U,6.67 nM
13,C33U G54A,6.14 nM
14,U41G G42U,5.09 nM
15,U41G G42A,23.5 nM
16,A43U A67U,37.1 nM
17,U29C,4.9 nM
18,U29A,4.54 nM
19,U29G,4.93 nM
20,C38U A39G,6.36 nM
21,U29G A67G,5.86 nM
22,U29G A67U,6.79 nM
23,C33G U41G,7.38 nM
24,U28G U41G,5.18 nM

row,Variant,Kd
1,U29G G63U,12.4 nM
2,U29G G63A,11.4 nM
3,G30A A31G,5.33 nM
4,C25G U29G,6.18 nM
5,C53G,5.16 nM
6,C53U,3.8 nM
7,C53A,4.92 nM
8,U47C,9.59 nM
9,U47A,10.2 nM
10,U47G,6.05 nM
11,U28C,8.26 nM
12,U28A,4.43 nM
13,U28G,6.24 nM
14,G26C C27G,3.95 nM
15,G34A A52U,20.7 nM
16,U28G A39G,11.2 nM
17,U29G U60A,13.2 nM
18,U29G U60C,11.4 nM
19,C51U C66U,7.21 nM
20,C51U,6.66 nM
21,C51G,4.48 nM
22,C51A,8.65 nM
23,U29G A59U,23.9 nM
